pIC50: −log10 of the molar value. Activity calls are given as the source filed them. The rule behind the calls is not given here.
Assays:
[1] = tested on: K562; assay: Growth inhibition of human K562 cells; format: functional, cell-based
[2] = tested on: HL-60; assay: Growth inhibition of human HL60 cells; format: functional, cell-based
[3] = tested on: KG-1a; assay: Growth inhibition of human KG1a cells; format: functional, cell-based
[4] = tested on: B16-BL6; assay: Inhibition of cell migration of mouse B16-BL6 cells at 0.82 uM incubated for 24 to 48 hrs by cell wound scratch assay; format: functional, cell-based
How it was run: (§1)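 Wound-scratch migration assay in mouse B16BL6 monolayers. Each compound was given at a single concentration for 2 days, and migration was compared with an untreated control group.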

[5] = tested on: Mus musculus; assay: Toxicity in Kunming mouse assessed as survival rat at 1000 mg/kg, po dosed once for 2 weeks; format: organism-based; settings: in vivo, 336 h
How it was run: (§2)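 Single oral dose to mice, then observed for 14 days with survival rate recorded. Doses tested were 200, 500 and 1000 mg/kg. The dasatinib comparator was given at 200 mg/kg only.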

[6] = tested on: Mus musculus; assay: Toxicity in Kunming mouse assessed as survival rat at 500 mg/kg, po dosed once for 2 weeks; format: organism-based; settings: in vivo, 336 h; how it was run: as §2
[7] = tested on: MCF7; assay: Inhibition of colony formation in human MCF7 cells incubated for 10 days by crystal violet staining based plate cloning test; format: functional, cell-based
How it was run: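 MCF-7 colony formation assay. Cells received low, middle and high concentrations (0.96/1.90/3.80 μM or 0.68/1.35/2.70 μM, depending on compound) for 10 days. Colony counts were compared with an untreated control group, with significance at P < 0.05 and P < 0.01.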

[8] = Toxicity in Kunming mouse assessed as survival rat at 200 mg/kg, po dosed once for 2 weeks; format: organism-based; settings: in vivo; how it was run: as §2
[9] = tested on: B16-BL6; assay: Inhibition of cell migration of mouse B16-BL6 cells at 1.43 uM incubated for 24 to 48 hrs by cell wound scratch assay; format: functional, cell-based; how it was run: as §1
[10] = tested on: KG-1a; assay: Potency index, ratio of IC50 for dasatinib to IC50 for test compound for growth inhibition of human KG1a cells; format: functional
[11] = tested on: B16-BL6; settings: Mus musculus, 8.13 uM
[12] = tested on: MCF7; settings: Homo sapiens, 7.5 uM

Compound | pIC50 [1] | pIC50 [2] | pIC50 [3] | also measured
Cc1nc(Nc2ncc(-c3cn(-c4c(C)cccc4Cl)nn3)s2)cc(N2CCN(CCO)CC2)n1 | 7.85 | 8.38 | 6.85 | inhibition [4]: Active; Activity [5]: Non-Toxic; Activity [6]: Non-Toxic; inhibition [7]: Dose-dependent effect; survival at 336 h [8]: 100%
Cc1nc(Nc2ncc(-c3nnc(-c4c(C)cccc4Cl)o3)s2)cc(N2CCN(CCO)CC2)n1 | 6.64 | 6.82 | 7.30 | Activity [5]: Non-Toxic; inhibition [9]: Active; Ratio IC50 [10]: 180; Activity [6]: Non-Toxic; inhibition [7]: Dose-dependent effect; survival at 336 h [8]: 100%
Cc1nc(Nc2ncc(-c3nnc(-c4c(C)cccc4Cl)o3)s2)cc(N2CCN(CCN=C=S)CC2)n1 | 5.74 | 5.85 | 6.82 | 
Cc1nc(Nc2ncc(C(=O)Nc3c(C)cccc3Cl)s2)cc(N2CCN(CCO)CC2)n1 [DASATINIB] | 10.16 | 9.96 | 5.05 | inhibition [11]: Active; inhibition [12]: Active; survival at 336 h [8]: 100%
Cc1nc(Nc2ncc(-c3cn(-c4c(C)cccc4Cl)nn3)s2)cc(N2CCN(CCN=C=S)CC2)n1 | 7.44 | 7.78 | 6.49 | 
C=CC(=O)NCCN1CCN(c2cc(Nc3ncc(-c4nnc(-c5c(C)cccc5Cl)o4)s3)nc(C)n2)CC1 | 6.82 | 6.80 | 6.96 | 
Cc1nc(Nc2ncc(-c3nnc(-c4c(C)cccc4Cl)o3)s2)cc(N2CCN(CCNC(=O)CCl)CC2)n1 | 5.51 | 5.67 | 5.01 | 
Cc1nc(Nc2ncc(-c3nnc(-c4c(C)cccc4Cl)o3)s2)cc(N2CCN(CCN)CC2)n1 | 6.59 | 6.96 | 6.17 | 

The next lines start with results.

pIC50 [1] | pIC50 [2] | Compound | pIC50 [3] | also measured
8.78 | 9.07 | Cc1nc(Nc2ncc(C(=O)Nc3c(C)cccc3Cl)s2)cc(N2CCN(CCNC(=O)CCl)CC2)n1 | 4.87 | 
7.82 | 8.26 | C=CC(=O)NCCN1CCN(c2cc(Nc3ncc(-c4cn(-c5c(C)cccc5Cl)nn4)s3)nc(C)n2)CC1 | 6.60 | 
7.93 | 8.39 | Cc1nc(Nc2ncc(-c3cn(-c4c(C)cccc4Cl)nn3)s2)cc(N2CCN(CCN)CC2)n1 | 5.69 | 
10.41 | 9.59 | C=CC(=O)NCCN1CCN(c2cc(Nc3ncc(C(=O)Nc4c(C)cccc4Cl)s3)nc(C)n2)CC1 | 4.89 | 
7.75 | 8.01 | Cc1nc(Nc2ncc(-c3cn(-c4c(C)cccc4Cl)nn3)s2)cc(N2CCN(CCNC(=O)CCl)CC2)n1 | 6.35 | 
8.42 | 8.97 | Cc1nc(Nc2ncc(C(=O)Nc3c(C)cccc3Cl)s2)cc(N2CCN(CCN=C=S)CC2)n1 | 5.71 | 
9.14 | 9.60 | Cc1nc(Nc2ncc(C(=O)Nc3c(C)cccc3Cl)s2)cc(N2CCN(CCN)CC2)n1 | 4.60 | 

From ChEMBL document CHEMBL4184233, “Design and synthesis of novel dasatinib derivatives as inhibitors of leukemia stem cells” (Bioorg Med Chem Lett, 2018)
